Results from ChEMBL document CHEMBL4613315, “Design of First-in-Class Dual EZH2/HDAC Inhibitor: Biochemical Activity and Biological Evaluation in Cancer Cells” (ACS Med Chem Lett, 2020).
Calls of active or inactive are those of the source. The calls are words filed in the database; no cut-off is given here.

How the values were obtained:
[1] = target: T1, Protein deacetylase HDAC6 (Homo sapiens, UniProt Q9UBN7); experiment: Inhibition of human recombinant HDAC6 using AMC-K(Ac)GL as substrate by fluorescence based assay
T1 sequence (Q9UBN7 whole entry): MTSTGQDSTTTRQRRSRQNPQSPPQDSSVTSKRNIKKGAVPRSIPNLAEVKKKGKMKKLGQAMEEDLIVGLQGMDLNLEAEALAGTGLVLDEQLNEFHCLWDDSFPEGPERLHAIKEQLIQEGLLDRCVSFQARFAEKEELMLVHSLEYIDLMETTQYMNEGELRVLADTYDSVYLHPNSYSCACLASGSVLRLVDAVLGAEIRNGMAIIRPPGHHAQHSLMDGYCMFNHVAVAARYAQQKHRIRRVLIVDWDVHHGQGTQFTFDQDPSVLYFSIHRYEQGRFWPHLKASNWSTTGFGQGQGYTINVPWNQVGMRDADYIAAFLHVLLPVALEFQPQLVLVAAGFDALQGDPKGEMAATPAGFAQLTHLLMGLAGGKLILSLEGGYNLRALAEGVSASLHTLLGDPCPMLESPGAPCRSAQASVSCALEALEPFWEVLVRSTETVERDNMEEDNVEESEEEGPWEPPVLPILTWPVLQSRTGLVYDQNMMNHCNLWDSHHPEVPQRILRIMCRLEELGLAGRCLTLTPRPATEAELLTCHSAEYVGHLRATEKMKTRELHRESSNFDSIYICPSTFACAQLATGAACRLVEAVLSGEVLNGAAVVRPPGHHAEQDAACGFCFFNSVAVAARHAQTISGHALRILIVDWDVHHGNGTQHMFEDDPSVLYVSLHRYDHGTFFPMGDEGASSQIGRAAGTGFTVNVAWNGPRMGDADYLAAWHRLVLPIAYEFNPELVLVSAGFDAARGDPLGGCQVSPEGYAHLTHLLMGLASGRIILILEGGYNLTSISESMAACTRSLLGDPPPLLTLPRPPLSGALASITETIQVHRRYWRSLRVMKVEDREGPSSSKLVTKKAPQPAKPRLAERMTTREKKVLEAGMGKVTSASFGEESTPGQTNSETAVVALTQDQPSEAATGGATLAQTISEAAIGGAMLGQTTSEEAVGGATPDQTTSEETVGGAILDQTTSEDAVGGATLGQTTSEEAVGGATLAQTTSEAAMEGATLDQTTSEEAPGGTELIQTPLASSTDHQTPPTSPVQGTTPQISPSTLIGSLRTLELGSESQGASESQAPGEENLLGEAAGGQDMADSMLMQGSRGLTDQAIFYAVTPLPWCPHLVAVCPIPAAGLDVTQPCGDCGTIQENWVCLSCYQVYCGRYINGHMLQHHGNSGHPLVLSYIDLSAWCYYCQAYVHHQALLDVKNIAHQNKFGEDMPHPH

[2] = Cytotoxicity against human RH4 cells assessed as reduction in cell viability at 20 uM incubated for 96 hrs by CellTiter-Glo Luminescent cell viability assay relative to control; assay type: functional; settings: Rh4, 96 h
Summary of the method: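 Viability of U937 (5–25 μM) and RH4 (5–35 μM) cells after 48, 72 and 96 h of treatment at increasing concentrations.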

[3] = Cytotoxicity against human RH4 cells assessed as reduction in cell viability incubated for 72 hrs by CellTiter-Glo Luminescent cell viability assay; assay type: functional, cell-based; settings: Rh4, 72 h
Summary of the method: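 Antiproliferative IC50 after 72 h of treatment. Values are means of three independent experiments, each measured in triplicate, ± SD.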

[4] = tested on: U-937; experiment: Induction of apoptosis in human U937 cells assessed as viable cells at 10 uM incubated for 72 hrs by annexin V-FITC staining based flow cytometry (reference value: 95.4 %); assay type: functional; settings: U-937, 72 h, read-out: Activity
[5] = Cell cycle arrest in human RH4 cells assessed as G2/M accumulation at 14 uM incubated for 72 hrs by propidium iodide staining based flow cytometry (reference value: 18.9 %); assay type: functional
[6] = Induction of apoptosis in human RH4 cells assessed as late apoptotic cells at 14 uM incubated for 72 hrs by annexin V-FITC staining based flow cytometry (reference value: 2.1 %); assay type: functional
[7] = Induction of apoptosis in human RH4 cells assessed as necrotic cells at 14 uM incubated for 72 hrs by annexin V-FITC staining based flow cytometry (reference value: 0.4 %); assay type: functional
[8] = tested on: U-937; experiment: Cell cycle arrest in human U937 cells assessed as increase in subG1 accumulation incubated for 72 hrs by propidium iodide staining based assay; assay type: functional
[9] = tested on: U-937; experiment: Induction of differentiation of human U937 cells assessed as increase in CD11b level at 25 uM incubated for 72 hrs by flow cytometry analysis; assay type: functional
Summary of the method: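 U937 cells were treated for 72 h at 10 and 25 μM, and surface CD11b expression was measured as a differentiation marker.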

[10] = species: Homo sapiens; experiment: Induction of differentiation of human RH4 cells assessed as increase in myogenin level at 7 uM incubated for 96 hrs by Western blot analysis; assay type: functional
Summary of the method: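 Myogenin was measured by Western blot in RH4 cells treated at 7 and 14 μM for 48, 72 and 96 h. Vinculin served as the loading control.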

[11] = tested on: U-937; experiment: Cytotoxicity against human U937 cells assessed as reduction in cell viability at 25 uM in presence of vorinostat incubated for 72 hrs by CellTiter-Glo Luminescent cell viability assay relative to control; assay type: functional; settings: U-937, 72 h
Summary of the method: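 Viability after 72 h of single-agent or combined treatment with the HDAC inhibitor (0.05–0.25 μM) and the EZH2 inhibitor. EZH2 inhibitor range: U937 5–25 μM; RH4 10–50 μM. Synergy was assessed by combination index and isobologram analysis.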

[12] = target: Histone-lysine N-methyltransferase EZH2 (Homo sapiens, UniProt Q15910); experiment: Inhibition of EZH2 in human U937 cells assessed as H3K27me3 level at 50 uM incubated for 120 hrs by Western blot analysis; assay type: cell-based; settings: U-937
[13] = target: T2, Protein deacetylase HDAC6 (Homo sapiens) (UniProt Q9UBN7); experiment: Inhibition of HDAC6 in human RH4 cells assessed as acetylated alpha-tubulin level at 50 uM incubated for 72 hrs by Western blot analysis; assay type: cell-based
T2 sequence (whole entry): T1 sequence (Q9UBN7 whole entry)

[14] = target: T2, Protein deacetylase HDAC6 (Homo sapiens); experiment: Inhibition of HDAC6 in human RH4 cells assessed as acetylated alpha-tubulin level at 50 uM incubated for 96 hrs by Western blot analysis; assay type: cell-based
[15] = target: T3, Histone deacetylase (Homo sapiens) (UniProt Q13547+O15379+Q9UBN7+Q92769+Q9UQL6+Q8WUI4+Q9BY41+Q96DB2+P56524+Q9UKV0+Q969S8); experiment: Inhibition of HDAC in human U937 cells assessed as Ac-H3 level at 50 uM incubated for 96 hrs by Western blot analysis (reference value: 1); assay type: cell-based; settings: U-937
[16] = target: T3, Histone deacetylase (Homo sapiens); experiment: Inhibition of HDAC in human U937 cells assessed as Ac-H3 level at 50 uM incubated for 120 hrs by Western blot analysis (reference value: 1); assay type: cell-based; settings: U-937
[17] = target: T2, Protein deacetylase HDAC6 (Homo sapiens); experiment: Inhibition of HDAC6 in human RH4 cells assessed as acetylated alpha-tubulin level at 50 uM in presence of vorinostat incubated for 96 hrs by Western blot analysis (reference value: 1); assay type: cell-based
Summary of the method: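 RH4 cells co-treated with EZH2 inhibitor at 50 μM plus HDAC inhibitor at 0.15 μM; Western blot after 72 or 96 h for H3K27me3 or acetyl-tubulin, vinculin loading control; densitometry normalized to loading control then DMSO vehicle.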

Histone-lysine N-methyltransferase EZH2, sequence (Q15910 whole entry, looked up): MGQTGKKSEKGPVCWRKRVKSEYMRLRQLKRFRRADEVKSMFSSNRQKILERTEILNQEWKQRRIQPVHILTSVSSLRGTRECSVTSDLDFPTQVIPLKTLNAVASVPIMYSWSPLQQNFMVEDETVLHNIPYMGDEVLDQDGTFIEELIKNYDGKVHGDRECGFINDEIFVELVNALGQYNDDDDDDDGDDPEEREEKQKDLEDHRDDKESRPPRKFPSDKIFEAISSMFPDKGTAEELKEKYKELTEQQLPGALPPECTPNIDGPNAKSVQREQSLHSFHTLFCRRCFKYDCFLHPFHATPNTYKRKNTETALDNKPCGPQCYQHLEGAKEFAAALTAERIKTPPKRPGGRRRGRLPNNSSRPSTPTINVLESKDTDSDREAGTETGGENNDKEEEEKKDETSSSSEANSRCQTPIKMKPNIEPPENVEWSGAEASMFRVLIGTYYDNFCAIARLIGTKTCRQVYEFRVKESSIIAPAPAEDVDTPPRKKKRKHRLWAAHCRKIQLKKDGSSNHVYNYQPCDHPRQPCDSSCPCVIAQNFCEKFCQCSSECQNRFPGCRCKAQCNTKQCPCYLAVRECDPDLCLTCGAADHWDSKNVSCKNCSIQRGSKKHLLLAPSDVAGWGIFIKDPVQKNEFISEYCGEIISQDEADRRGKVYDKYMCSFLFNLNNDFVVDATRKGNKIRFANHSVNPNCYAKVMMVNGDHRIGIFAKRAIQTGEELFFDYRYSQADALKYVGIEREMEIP

Compound	IC50 [1] [µM]	inhibition at 20 µM [2] [%]	IC50 [3] [µM]	viability at 10 µM [4] [%]	Activity [5] [%]	Activity [6] [%]	Activity [7] [%]	Activity [8]	fold change (FC) [9]	Activity [10]	inhibition at 25 µM [11] [%]	fold change (FC) [12]	fold change (FC) [13]	fold change (FC) [14]	fold change (FC) [15]	fold change (FC) [16]	fold change (FC) [17]
Cc1cc(C)c(CNC(=O)c2cc(C)n(-c3cccc(NC(=O)CCCCCCC(=O)NO)c3)c2C)c(=O)[nH]1	0.005	> 60	13	95	16.1	3.2	0.4	Dose-dependent effect	2.7	Active	–	–	–	–	–	–	–
Cc1cc(C)c(CNC(=O)c2cc(C)n(-c3ccccc3)c2C)c(=O)[nH]1	–	–	–	–	–	–	–	–	–	–	90	0.7	0.6	1.4	1.4	0.7	1.3
